Data taken from EPA's CvTdb concentration-time database.
Where “and” joins values, the source holds several entries; their conditions need not be identical. Identical values can stand only once.

Assays:
human = test: concentration in blood after dosing; negative times count back from the end of exposure; conditions: inhalation, duration: 4 hr
Summary of the method: (§1)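 Data points giving concentration or amount against time came from published in vivo toxicokinetic studies and from two structured collections. PubMed searching, classifier screening and manual review located the studies. Most points were digitised from plot screenshots using WebPlotDigitizer, the rest were copied from tables, and all keep their reported units.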

rat [1] = test: concentration in blood after dosing; negative times count back from the end of exposure; conditions: inhalation
rat [2] = test: concentration in lung after dosing; conditions: dosed: benzo[a]pyrene, inhalation, duration: 4 hr, F344
rat [3] = test: concentration in plasma after dosing; conditions: dosed: benzo[a]pyrene, inhalation, duration: 4 hr, F344
rat [4] = test: concentration in expired air after dosing; conditions: dosed: hexachloroethane, 53.3 ppm, inhalation, duration: 6 hr
rat [5] = test: concentration in expired air after dosing; conditions: dosed: hexachloroethane, 53.3 ppm, inhalation, duration: 6 hr; remark: listed apart in the source
dog = test: concentration in blood after dosing; negative times count back from the end of exposure; conditions: dosed: tetrachloroethylene, inhalation, duration: 4 hr, male, beagle
Summary of the method: as §1

Rat [6] = test: concentration in blood after dosing; negative times count back from the end of exposure; conditions: dosed: 1,2-dichloroethane, inhalation, duration: 6 hr, Male, F344

CCO [ethanol]
concentration in blood [ng/mL], human, dosed: ethanol
Conditions | female | male
0.4897 h, 125 ppm | 60 | 62.3
0.4897 h, 250 ppm | – | 101
0.4897 h, 450 ppm | 158 | 201
0.4966 h, 750 ppm | 299 | 227
0.4966 h, 1000 ppm | 571 | 267
0.9954 h, 250 ppm | 74.2 | 67.1
1.002 h, 125 ppm | 42.9 | 40.8
1.002 h, 450 ppm | 101 | 112
1.002 h, 750 ppm | 153 | 94
1.002 h, 1000 ppm | 248 | 142

concentration in blood [ng/mL], human, dosed: ethanol, during exposure
Conditions | -33 s | -8 s | -4 h | -3.002 h | -2.995 h | -1.007 h | -1 h
125 ppm, female | – | 179 | 35.6 | 165 | – | – | 158
125 ppm, male | – | 196 | 36.9 | 165 | – | – | 196
250 ppm, female | 451 | – | 78.9 | 374 | – | 445 | –
250 ppm, male | – | – | 42.9 | 468 | – | 457 | –
450 ppm, female | 1000 | – | 52.4 | 851 | – | – | 1000
450 ppm, male | 1090 | – | – | 851 | – | – | 905
750 ppm, female | – | 1620 | 65.5 | – | 1430 | – | 1860
750 ppm, male | – | 2060 | – | – | 1770 | – | 1510
1000 ppm, female | 2640 | – | 133 | – | 2300 | – | 2510
1000 ppm, male | 2920 | – | – | – | 2810 | – | 2360

CCCCCCCCC [nonane]
rat [1], dosed: nonane, duration: 4 hr
Conditions | concentration in blood [µg/g]
-83 s, 100 ppm, Fischer-344, during exposure | 0.892
-71 s, 500 ppm, Fischer-344, during exposure | 4.34
-56 s, 1000 ppm, Fischer-344, during exposure | 16.8
-3.501 h, 500 ppm, Fischer-344, during exposure | 2.02
-3.496 h, 1000 ppm, Fischer-344, during exposure | 7.04
-3.494 h, 100 ppm, Fischer-344, during exposure | 0.434
-3.003 h, 100 ppm, Fischer-344, during exposure | 0.523
-2.994 h, 1000 ppm, Fischer-344, during exposure | 6.96
-2.988 h, 500 ppm, Fischer-344, during exposure | 2.21
-2.014 h, 1000 ppm, Fischer-344, during exposure | 15.4
-2.009 h, 100 ppm, Fischer-344, during exposure | 0.518
-2.007 h, 500 ppm, Fischer-344, during exposure | 3.72
-1.02 h, 1000 ppm, Fischer-344, during exposure | 17.2
-1.016 h, 100 ppm, Fischer-344, during exposure | 0.672
-1.013 h, 500 ppm, Fischer-344, during exposure | 3.57
0.1362 h, 1000 ppm, Fischer-344 | 11
0.1413 h, 100 ppm, Fischer-344 | 0.367
0.1425 h, 500 ppm, Fischer-344 | 2.81
0.2276 h, 100 ppm, Fischer-344 | 0.309
0.2331 h, 1000 ppm, Fischer-344 | 9.37
0.2405 h, 500 ppm, Fischer-344 | 1.93
0.4818 h, 1000 ppm, Fischer-344 | 5.11
0.4859 h, 100 ppm, Fischer-344 | 0.209
0.4867 h, 500 ppm, Fischer-344 | 1.77
0.9803 h, 500 ppm, Fischer-344 | 1.17
0.9804 h, 100 ppm, Fischer-344 | 0.115
0.9849 h, 1000 ppm, Fischer-344 | 4.34
1.969 h, 100 ppm, Fischer-344 | 0.0382
1.99 h, 500 ppm, Fischer-344 | 0.41
1.992 h, 1000 ppm, Fischer-344 | 2.37
2.984 h, 500 ppm, Fischer-344 | 0.368
2.985 h, 100 ppm, Fischer-344 | 0.0308
2.999 h, 1000 ppm, Fischer-344 | 1.47
3.992 h, 100 ppm, Fischer-344 | 0.0196
3.997 h, 1000 ppm, Fischer-344 | 0.691
4.002 h, 500 ppm, Fischer-344 | 0.255
198 s, 100 ppm, Fischer-344 | 0.432
217 s, 1000 ppm, Fischer-344 | 13.7
239 s, 500 ppm, Fischer-344 | 3.73

Oc1ccc2ccc3c4ccccc4cc4ccc1c2c43 [3-hydroxy benzo[a]pyrene]
Conditions | concentration in lung, 0.05 h [ng/mL] | concentration in lung, 1 h [ng/mL] | concentration in lung, 2 h [ng/mL] | concentration in lung, 4 h [ng/mL] | concentration in plasma, 0.5 h [ng/mL] | concentration in plasma, 1 h [ng/mL] | concentration in plasma, 2 h [ng/mL] | concentration in plasma, 4 h [ng/mL]
rat [2], 0.1 mg/m^3, female | 0.389 | 3.61 | 0.814 | 0.209 | – | – | – | –
rat [2], 0.1 mg/m^3, male | 0.29 | 2.87 | 1.21 | 0.154 | – | – | – | –
rat [2], 1 mg/m^3, female | 11.8 | 15.5 | 14.6 | 1.6 | – | – | – | –
rat [2], 1 mg/m^3, male | 5.1 | 16.6 | 5.12 | 3 | – | – | – | –
rat [2], 2.5 mg/m^3, female | 23.9 | 52.2 | 12.3 | 1.49 | – | – | – | –
rat [2], 2.5 mg/m^3, male | 21.7 | 48.1 | 8.15 | 3.18 | – | – | – | –
rat [3], 0.1 mg/m^3, female | – | – | – | – | 0.174 | 0.689 | 0.344 | 0.0192
rat [3], 0.1 mg/m^3, male | – | – | – | – | 0.301 | 0.905 | 0.305 | 0.0316
rat [3], 1 mg/m^3, female | – | – | – | – | 0.399 | 7 | 0.356 | 0.00793
rat [3], 1 mg/m^3, male | – | – | – | – | 0.606 | 8.58 | 0.97 | 0.00272
rat [3], 2.5 mg/m^3, female | – | – | – | – | 5.8 | 34.5 | 6.62 | 0.324
rat [3], 2.5 mg/m^3, male | – | – | – | – | 5.6 | 33.1 | 7.14 | 0.363

ClC(Cl)(Cl)C(Cl)(Cl)Cl [hexachloroethane]
concentration in expired air [ng/mL]
Conditions | rat [4] | rat [5]
0.2509 h | 96.3 | –
0.7326 h | 55.5 | –
0.8034 h | – | 73.1
0.9876 h | 48.8 | 51.1
1.498 h | 49.2 | –
1.653 h | – | 36.3
1.979 h | – | 26.3
2.489 h | 27.8 | 24.2
2.985 h | 19.8 | –
3.509 h | – | 17.9
4.983 h | 15.7 | 10.9
5.975 h | 15.4 | –
5.989 h | – | 10.1
7.236 h | – | 9.9
7.986 h | 7.51 | 8.23
8.978 h | 6.78 | 7.36
9.998 h | 5.85 | 6.12
29.5 min | – | 79.4

CCCCCC [n-hexane]
rat [1], dosed: n-hexane, 3000 ppm, duration: 6 hr
Conditions | concentration in blood [ng/mL]
0.4718 h | 2220
0.9831 h | 1920
1.99 h | 1370
4.003 h | 65.6
5.974 h | 42.2
7.994 h | 59.3
29 s | 8420

rat [1], dosed: n-hexane, 3000 ppm, duration: 6 hr, during exposure
Conditions | concentration in blood [ng/mL]
-6 h | 20.3
-5.509 h | 7900
-5.025 h | 8530
-4.008 h | 9820
-3.002 h | 9010
-2.005 h | 9720

ClC(Cl)=C(Cl)Cl [tetrachloroethylene]
dog
Conditions | concentration in blood [ng/mL]
2.446 h, 142 ppm | 696
2.79 h, 72 ppm | 345
18.14 h, 72 ppm | 371
18.34 h, 142 ppm | 848
42.06 h, 72 ppm | 352
42.32 h, 142 ppm | 798
67.19 h, 72 ppm | 315
67.21 h, 142 ppm | 681
91.19 h, 72 ppm | 262
92.53 h, 142 ppm | 603
139.29 h, 72 ppm | 166
139.47 h, 142 ppm | 405
163.11 h, 72 ppm | 135
163.12 h, 142 ppm | 314

dog, during exposure
Conditions | concentration in blood [ng/mL]
-227 s, 72 ppm | 200
-0.3342 h, 142 ppm | 516

human, dosed: tetrachloroethylene, 144 ppm, male
Conditions | concentration in blood [ng/mL]
2.478 h | 601
18.43 h | 752
42.35 h | 705
67.23 h | 618
92.18 h | 515
139.2 h | 334
163.09 h | 271

Conditions | concentration in blood [ng/mL]
human, -0.3835 h, dosed: tetrachloroethylene, 144 ppm, male, during exposure | 484

ClCCCl [1,2-dichloroethane]
concentration in blood [ng/mL], Rat [6]
Conditions | 50 ppm | 250 ppm
0.1443 h | 815 | 24500
0.2313 h | 664 | –
0.2438 h | – | 19700
0.3184 h | 495 | –
0.3308 h | – | 15800
0.4925 h | 239 | 12300
0.7413 h | 131 | 8050
0.99 h | – | 5340
1.488 h | – | 1940
1.973 h | – | 664
2.993 h | – | 124
295 s | 962 | 26800

concentration in blood, Rat [6], during exposure
Conditions | -18 s | -5.515 h | -5.005 h | -4.01 h | -3.015 h | -3.002 h
50 ppm | 1360 ng/mL | 476 ng/mL | 926 ng/mL | 1340 ng/mL | – | 1340 ng/mL
250 ppm | 30800 ng/mL | 5840 ng/mL and 6640 ng/mL | 11700 ng/mL | 23600 ng/mL | 29300 ng/mL | –

rat [1], dosed: 1,2-dichloroethane, duration: 6 hr, male
Conditions | concentration in blood [ng/mL]
-5.75 h, 200 ppm, Fischer-344, during exposure | 768
-5.5 h, 200 ppm, Fischer-344, during exposure | 1320
-5 h, 200 ppm, Fischer-344, during exposure | 1920
-3 h, 200 ppm, Fischer-344, during exposure | 3170
0 h, 200 ppm, Fischer-344 | 2940
0.1607 h, 150 ppm, Osborne-Mendel | 3870
0.2398 h, 150 ppm, Osborne-Mendel | 2830
0.25 h, 200 ppm, Fischer-344 | 851
0.3387 h, 150 ppm, Osborne-Mendel | 2010
0.4969 h, 150 ppm, Osborne-Mendel | 1320
0.665 h, 150 ppm, Osborne-Mendel | 670
0.9913 h, 150 ppm, Osborne-Mendel | 708
1.328 h, 150 ppm, Osborne-Mendel | 279
258 s, 150 ppm, Osborne-Mendel | 5010

rat [1], dosed: 1,2-dichloroethane, 150 ppm, duration: 6 hr, male, Osborne-Mendel, during exposure
Conditions | concentration in blood [ng/mL]
-27 s | 9390
-5.001 h | 5160
-3.34 h | 8640
-2.005 h | 8290
